{"source": "ChEMBL document CHEMBL1146147", "about": "“Study on synthesis and biological activity of a galactosylated piperazinyl porphyrin” (Bioorg Med Chem Lett, 2006)", "key": {"[1]": {"test": "Anticancer activity against human HNE1 cells at 6.25 ug/ml after 18 hrs by MTT assay", "format": "functional", "method_in_brief": "(§1)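 Human tumour cells (Bel-7404 liver, MCG stomach, HNE1 nasopharyngeal) exposed to compound in solution for 18 h at 37 °C under air with 5% CO2, either kept in the dark or irradiated at 650 nm, 20 J/cm². Viability read by MTT; activity reported as percent cell death.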"}, "[2]": {"test": "Anticancer activity against human MCG cells at 6.25 ug/ml after 18 hrs by MTT assay", "format": "functional", "method_in_brief": "as §1"}, "[3]": {"test_system": "BEL-7404 tumor cell line", "test": "Anticancer activity against human Bel7404 cells at 6.25 ug/ml after 18 hrs by MTT assay", "format": "functional", "method_in_brief": "as §1"}, "[4]": {"test": "Anticancer activity against human HNE1 cells by MTT assay", "format": "functional", "conditions": "read-out: ID50 (the source's name)", "method_in_brief": "(§2)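 MTT assay of human tumour cell lines (Bel-7404 liver, MCG stomach, HNE1 nasopharyngeal carcinoma) run in the absence of light. ID50 is taken as the concentration giving 50% cell death, in ug/ml.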"}, "[5]": {"test_system": "BEL-7404 tumor cell line", "test": "Anticancer activity against human Bel7404 cells by MTT assay", "format": "functional", "conditions": "read-out: ID50 (the source's name)", "method_in_brief": "as §2"}, "[6]": {"test": "Anticancer activity against human MCG cells with irradiation at 6.25 ug/ml after 18 hrs by MTT assay", "format": "functional", "method_in_brief": "(§3)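 Human tumour cells (Bel-7404, MCG, HNE1) incubated 18 h with compound at 6.25 ug/ml at 37 °C in air with 5% CO2. Cells irradiated at 650 nm, 20 J/cm²; parallel wells kept unirradiated. Cell death rate read by MTT.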"}, "[7]": {"test": "Anticancer activity against human MCG cells by MTT assay", "format": "functional", "conditions": "read-out: ID50 (the source's name)", "method_in_brief": "as §2"}, "[8]": {"test_system": "BEL-7404 tumor cell line", "test": "Anticancer activity against human Bel7404 cells with irradiation at 6.25 ug/ml after 18 hrs by MTT assay", "format": "functional", "method_in_brief": "as §3"}, "[9]": {"test": "Partition coefficient of the compound", "format": "ADME", "conditions": "octanol/water", "method_in_brief": "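Compound distributed between the two non-miscible solvents octanol and water. Reported as the octanol/water partition ratio.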"}, "[10]": {"test": "Anticancer activity against human HNE1 cells with irradiation at 6.25 ug/ml after 18 hrs by MTT assay", "format": "functional", "method_in_brief": "as §3"}}}
{"smiles": "O=c1[nH]cc(F)c(=O)[nH]1", "note": "[FLUOROURACIL]", "values": [{"measurement": "Activity", "setting": "[1]", "value": 29, "unit": "%"}, {"measurement": "Activity", "setting": "[2]", "value": 29, "unit": "%"}, {"measurement": "Activity", "setting": "[3]", "value": 29, "unit": "%"}]}
{"smiles": "O=C([C@H](O)[C@@H](O)[C@H](O[C@@H]1O[C@H](CO)[C@H](O)[C@H](O)[C@H]1O)[C@H](O)CO)N1CCN(c2ccc(-c3c4nc(c(-c5ccc(N6CCN(C(=O)[C@H](O)[C@@H](O)[C@H](O[C@@H]7O[C@H](CO)[C@H](O)[C@H](O)[C@H]7O)[C@H](O)CO)CC6)cc5)c5ccc([nH]5)c(-c5ccc(N6CCN(C(=O)[C@H](O)[C@@H](O)[C@H](O[C@@H]7O[C@H](CO)[C@H](O)[C@H](O)[C@H]7O)[C@H](O)CO)CC6)cc5)c5nc(c(-c6ccc(N7CCN(C(=O)[C@H](O)[C@@H](O)[C@H](O[C@@H]8O[C@H](CO)[C@H](O)[C@H](O)[C@H]8O)[C@H](O)CO)CC7)cc6)c6ccc3[nH]6)C=C5)C=C4)cc2)CC1", "values": [{"measurement": "IC50", "setting": "[4]", "value": 33, "unit": "µg/mL"}, {"measurement": "IC50", "setting": "[5]", "value": 29, "unit": "µg/mL"}, {"measurement": "Activity", "setting": "[6]", "value": 96, "unit": "%"}, {"measurement": "Activity", "setting": "[1]", "value": 19, "unit": "%"}, {"measurement": "IC50", "setting": "[7]", "value": 35, "unit": "µg/mL"}, {"measurement": "Activity", "setting": "[2]", "value": 19, "unit": "%"}, {"measurement": "Activity", "setting": "[3]", "value": 19, "unit": "%"}, {"measurement": "Activity", "setting": "[8]", "value": 96, "unit": "%"}, {"measurement": "Ratio", "setting": "[9]", "value": 18}, {"measurement": "Activity", "setting": "[10]", "value": 96, "unit": "%"}]}
{"smiles": "Nc1ccc(-c2c3nc(c(-c4ccc(N)cc4)c4ccc([nH]4)c(-c4ccc(N)cc4)c4nc(c(-c5ccc(N)cc5)c5ccc2[nH]5)C=C4)C=C3)cc1", "values": [{"measurement": "IC50", "setting": "[4]", "value": 28, "unit": "µg/mL"}, {"measurement": "IC50", "setting": "[5]", "value": 33, "unit": "µg/mL"}, {"measurement": "IC50", "setting": "[7]", "value": 24, "unit": "µg/mL"}, {"measurement": "Ratio", "setting": "[9]", "value": 42}]}
{"smiles": "O=C([C@H](O)[C@@H](O)[C@H](O[C@@H]1O[C@H](CO)[C@H](O)[C@H](O)[C@H]1O)[C@H](O)CO)N1CCNCC1", "note": "[GALACTOSYLATEDPIPERAZINE]", "values": [{"measurement": "IC50", "setting": "[4]", "value": "> 50", "unit": "µg/mL"}, {"measurement": "IC50", "setting": "[5]", "value": "> 50", "unit": "µg/mL"}, {"measurement": "IC50", "setting": "[7]", "value": "> 50", "unit": "µg/mL"}]}
